Experimental data published in ChEMBL document CHEMBL5576116, “Structural modification of the propyl linker of cjoc42 in combination with sulfonate ester and triazole replacements for enhanced gankyrin binding and anti-proliferative activity” (Bioorg Med Chem, 2024).
The source made the active and inactive calls. The rule behind the calls is not given here.

Assays:
HuH-6 [1] = assay: Antiproliferative activity against human HuH-6 cells incubated for 72 hrs by MTT assay; assay type: functional, cell-based; details: HuH-6, 72 h
Procedure, shortened: (§1)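 Cells kept in DMEM with 10% FBS and 1% penicillin/streptomycin, seeded at 2.5 x 10^4 cells/well and left 24 h before drug. Exposed to increasing compound concentrations for 72 h at 37 °C, 5% CO2. MTT dye (5.4 mg/mL) added for 3 h at 37 °C, formazan dissolved in DMSO, A570 read. 6–8 replicates per treatment; IC50 from dose–response curves.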

[2] = Cytotoxicity against HEK293 cells; assay type: toxicity, cell-based; details: human; procedure, shortened: as §1
Huh-7 = assay: Antiproliferative activity against human HuH-7 cells incubated for 72 hrs by MTT assay; assay type: functional, cell-based; details: Huh-7, 72 h; procedure, shortened: as §1
[3] = biological target: T1, 26S proteasome non-ATPase regulatory subunit 10 (Homo sapiens) (UniProt O75832); assay: Binding affinity to gankyrin in human HuH-6 cells assessed as thermal stability incubated for 5 hrs by CETSA; assay type: cell-based
T1 sequence (whole entry): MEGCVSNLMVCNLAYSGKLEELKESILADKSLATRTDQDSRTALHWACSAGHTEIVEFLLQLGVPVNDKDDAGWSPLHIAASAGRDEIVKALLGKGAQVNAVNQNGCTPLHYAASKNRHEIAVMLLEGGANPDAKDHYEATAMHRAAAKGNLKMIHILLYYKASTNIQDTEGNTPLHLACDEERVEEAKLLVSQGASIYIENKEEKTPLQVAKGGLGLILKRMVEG
Procedure, shortened: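 HuH6 cells treated for 5 h with compound or vehicle, 0.25% DMSO final. Harvested cells split into six aliquots heated at 50, 53, 56, 59, 62 or 65 °C. Lysed in RIPA with protease/phosphatase inhibitors, 60 min on ice. 15 μg protein run on reducing SDS-PAGE, blotted to PVDF, probed for gankyrin with β-actin reference, ECL detection. Melt curve mean ± SD, n = 3.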

HepG2 = assay: Antiproliferative activity against human HepG2 cells incubated for 72 hrs by MTT assay; assay type: functional, cell-based; details: HepG2, 72 h
Hep 3B2 = assay: Antiproliferative activity against human Hep3B cells incubated for 72 hrs by MTT assay; assay type: functional, cell-based
HuH-6 [4] = assay: Upregulation of p53 protein level in human HuH-6 cells at 0.82 to 3.3 uM incubated for 48 hrs by Western blotting analysis; assay type: functional, cell-based; details: dose 0.82-3.3 µM
Procedure, shortened: (§2)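 HuH6 cells in 10 cm dishes exposed to varying compound concentrations or vehicle (0.25% DMSO final) for 48 h. Harvested in cold PBS, lysed in RIPA plus protease/phosphatase inhibitors for 60 min on ice. 15 μg protein on reducing SDS-PAGE, transferred to PVDF, immunoblotted for p53, Rb and gankyrin with cyclophilin as reference; ECL detection. Run in duplicate.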

HuH-6 [5] = assay: Induction of cell cycle arrest in human HuH-6 cells assessed as decrease in S phase cells at 3.3 uM incubated for 72 hrs PI/RNAase staining based flow cytometry analysis; assay type: functional
Procedure, shortened: (§3)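 HuH6 cells treated 72 h with compound or vehicle (0.25% DMSO final), harvested in cold PBS, normalized, fixed in 70% ethanol at −20 °C overnight. Pellet stained with PI/RNase for 30 min at 37 °C, then analyzed by flow and imaging cytometry. Mean ± SD, n = 3; one-way ANOVA, P < 0.05 significant.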

HuH-6 [6] = assay: Effect on gankyrin protein level in human HuH-6 cells at 0.82 to 3.3 uM incubated for 48 hrs by Western blotting analysis; assay type: functional, cell-based; details: dose 0.82-3.3 µM; procedure, shortened: as §2
HuH-6 [7] = assay: Induction of cell cycle arrest in human HuH-6 cells assessed as accumulation of cells at […] phase at 3.3 uM incubated for 72 hrs PI/RNAase staining based flow cytometry analysis; assay type: functional; procedure, shortened: as §3
HuH-6 [8] = assay: Upregulation of Rb protein level in human HuH-6 cells at 0.82 to 3.3 uM incubated for 48 hrs by Western blotting analysis; assay type: functional, cell-based; details: dose 0.82-3.3 µM; procedure, shortened: as §2

Row | SMILES | IC50 (HuH-6 [1]) [µM] | also measured
1 | COC(=O)c1ccc(-n2cc(CCOS(=O)(=O)c3ccc(C)cc3)nn2)cc1 | > 50 | 
2 | COC(=O)c1ccc(C(=O)NCCNC(=O)c2ccc(C)cc2)cc1 | 31 | 
3 | COC(=O)c1ccc(NC(=O)Nc2ccc(C)cc2)cc1 | 38.8 | 
4 | Cc1ccc(C(=O)NCCCNC(=O)c2ccc(C)cc2)cc1 | > 50 | 
5 | COC(=O)c1ccc(-n2cc(CCCCNC(=O)c3ccc(C)cc3)nn2)cc1 | 19.5 | 
6 | COC(=O)c1ccc(NC(=O)CCCCC(=O)Nc2ccc(C(=O)OC)cc2)cc1 | > 50 | 
7 | COC(=O)c1ccc(C(=O)NCCCNC(=O)c2ccc(C)cc2)cc1 | > 50 | 
8 | COc1ccc(CNC(=O)NS(=O)(=O)c2ccc(C)cc2)cc1 | > 50 | 
9 | COC(=O)c1ccc(NC(=O)CCCCC(=O)Nc2ccc(C)cc2)cc1 | > 50 | 
10 | Cc1ccc(NC(=O)NS(=O)(=O)c2ccc(C)cc2)cc1 | > 50 | 
11 | COC(=O)c1ccc(C(=O)NCCCCNC(=O)c2ccc(-c3ccccc3)cc2)cc1 | > 50 | 
12 | Cc1ccc(NC(=O)CCC(=O)Nc2ccc(C)cc2)cc1 | > 50 | 
13 | Cc1ccc(NC(=O)CCCCC(=O)Nc2ccc(C)cc2)cc1 | > 50 | 
14 | COc1ccc(C(=O)NCCCNC(=O)c2ccc(-c3ccccc3)cc2)cc1 | 2.4 | IC50 [2]: 3.3 µM
15 | Cc1ccc(C(=O)NCCCCNC(=O)c2ccc(C)cc2)cc1 | > 50 | 
16 | COC(=O)c1ccc(C(=O)NCCCNC(=O)c2ccc(C(=O)OC)cc2)cc1 | 19.8 | IC50 [2]: > 50 µM
17 | Cc1ccc(NC(=O)CC(=O)Nc2ccc(C)cc2)cc1 | > 50 | 
18 | COC(=O)c1ccc(C(=O)NCCNC(=O)c2ccc(C(=O)OC)cc2)cc1 | > 50 | 
19 | COC(=O)c1ccc(C(=O)NCCCCNC(=O)c2ccc(C(=O)OC)cc2)cc1 | > 50 | 
20 | COC(=O)c1ccc(C(=O)NCCCCNC(=O)c2ccc(C)cc2)cc1 | > 50 | 
21 | Cc1ccc(NC(=O)CCCC(=O)Nc2ccc(C)cc2)cc1 | > 50 | 

Row | SMILES | IC50 (HuH-6 [1]) [µM] | also measured
22 | Cc1ccc(CNC(=O)NS(=O)(=O)c2ccc(C)cc2)cc1 | > 50 | 
23 | Cc1ccc(C(=O)NCCNC(=O)c2ccc(C)cc2)cc1 | 30.2 | 
24 | COC(=O)c1ccc(NC(=O)CCC(=O)Nc2ccc(-c3ccccc3)cc2)cc1 | > 50 | 
25 | Cc1ccc(C(=O)NCCCCNC(=O)c2ccc(-c3ccccc3)cc2)cc1 | > 50 | 
26 | COC(=O)c1ccc(NC(=O)CCC(=O)Nc2ccc(C(=O)OC)cc2)cc1 | 3.3 | IC50 (Huh-7): > 50 µM; Activity [3]: Active; IC50 (HepG2): 24 µM; IC50 (Hep 3B2): > 50 µM; Activity (HuH-6 [4]): Active; IC50 [2]: > 50 µM; Activity (HuH-6 [5]): Active; Activity (HuH-6 [6]): inactive; Activity (HuH-6 [7]): Active; Activity (HuH-6 [8]): Active
27 | COC(=O)c1ccc(-n2cc(CCCOS(=O)(=O)c3ccc(C)cc3)nn2)cc1 | > 50 | 
28 | COC(=O)c1ccc(NC(=O)CCCC(=O)Nc2ccc(C(=O)OC)cc2)cc1 | 14.1 | 
29 | O=C(NCCCCNC(=O)c1ccc(C(F)(F)F)cc1)c1ccc(-c2ccccc2)cc1 | > 50 | 
30 | COC(=O)c1ccc(-n2cc(CCNC(=O)c3ccc(C)cc3)nn2)cc1 | > 50 | 
31 | Cc1ccc(CNC(=O)Nc2ccc(C)cc2)cc1 | > 50 | 
32 | COc1ccc(CNC(=O)Nc2ccc(C)cc2)cc1 | > 50 | 
33 | Cc1ccc(NC(=O)Nc2ccc(C)cc2)cc1 | > 50 | 
34 | O=C(NCCCNC(=O)c1ccc(C(F)(F)F)cc1)c1ccc(-c2ccccc2)cc1 | > 50 | 
35 | COC(=O)c1ccc(C(=O)NCCCNC(=O)c2ccc(-c3ccccc3)cc2)cc1 | > 50 | 
36 | COC(=O)c1ccc(CNC(=O)NS(=O)(=O)c2ccc(C)cc2)cc1 | > 50 | 
37 | COC(=O)c1ccc(NC(=O)CC(=O)Nc2ccc(C(=O)OC)cc2)cc1 | > 50 | 
38 | COC(=O)c1ccc(NC(=O)NS(=O)(=O)c2ccc(C)cc2)cc1 | > 50 | 
39 | Cc1ccc(C(=O)NCCCNC(=O)c2ccc(-c3ccccc3)cc2)cc1 | 20.3 | 
40 | COC(=O)c1ccc(CNC(=O)Nc2ccc(C)cc2)cc1 | > 50 | 
41 | COC(=O)c1ccc(-n2cc(CNC(=O)c3ccc(C)cc3)nn2)cc1 | > 50 | 
42 | COC(=O)c1ccc(-n2cc(CCCCOS(=O)(=O)c3ccc(C)cc3)nn2)cc1 | > 50 | 
